Measurements from PMC11445516 (Nature Communications, 2024).

Legend:
[1] = molecular target: human placental alkaline phosphatase (Homo sapiens, UniProt P05187); experiment: Hydrolysis in human placental alkaline phosphatase solution; assay type: in vitro ADME; conditions: human placental ALP 0.5 unit/mL, prodrug 100 μM, Tris pH 7.6, 37 °C
BxPC-3 xenograft = experiment: Efficacy study in BxPC-3 pancreatic cancer xenograft mouse model; assay type: in vivo
How it was run: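 Female Foxn nu/nu mice (4 weeks old on arrival) received 3.5 × 10^6 BxPC-3 cells in 50:50 Cultrex BME:DMEM, injected subcutaneously into the right hind flank. At ~95 mm3 they were stratified into four groups of eight. […] Dosing ran 21 days, then 25 days of follow-up. Caliper volume, (W² × L)/2, and body weight were recorded biweekly. Analysis used a mixed model with Dunnett post hoc.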

[2] = through a range of pH's; cited from earlier work
[3] = previously measured; cited from earlier work

human placental alkaline phosphatase, sequence (P05187 23-535): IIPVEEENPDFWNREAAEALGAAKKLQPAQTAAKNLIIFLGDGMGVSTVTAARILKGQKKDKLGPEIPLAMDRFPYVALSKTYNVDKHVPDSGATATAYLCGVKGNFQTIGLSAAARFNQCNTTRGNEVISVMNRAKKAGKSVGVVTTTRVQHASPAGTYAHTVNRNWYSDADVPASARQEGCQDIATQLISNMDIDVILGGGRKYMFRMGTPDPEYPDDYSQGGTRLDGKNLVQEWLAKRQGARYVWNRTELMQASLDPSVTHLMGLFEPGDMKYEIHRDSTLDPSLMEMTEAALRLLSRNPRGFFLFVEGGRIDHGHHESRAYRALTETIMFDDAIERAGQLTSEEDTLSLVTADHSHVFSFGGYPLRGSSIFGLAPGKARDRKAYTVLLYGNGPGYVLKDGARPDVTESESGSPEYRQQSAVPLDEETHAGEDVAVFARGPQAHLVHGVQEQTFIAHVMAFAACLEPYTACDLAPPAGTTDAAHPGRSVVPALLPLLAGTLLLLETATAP

## CC(=O)O[C@H]1C(=O)[C@@]2(C)[C@H]([C@H](OC(=O)c3ccccc3)[C@]3(O)C[C@H](OC(=O)[C@H](OC(=O)OCc4cc(C(=O)O)ccc4OP(=O)(O)O)[C@@H](NC(=O)c4ccccc4)c4ccccc4)C(C)=C1C3(C)C)[C@]1(OC(C)=O)CO[C@@H]1C[C@@H]2O [Compound 8i, 3-((((((1S,2 R)-1-benzamido-3-(((2aR,4S,4aS,6 R,9S,11S,12S,12aR,12bS)-6,12b-diacetoxy-12-(benzoyloxy)-4,11-dihydroxy-4a,8,13,13-tetramethyl-5-oxo-2a,3,4,4a,5,6,9,10,11,12,12a,12b-dodecahydro-1H-7,11-methanocyclodeca[3,4]benzo[1,2-b]oxet-9-yl)oxy)-3-oxo-1-phenylpropan−2-yl)oxy)carbonyl)oxy)methyl)-4-(phosphonooxy)benzoic acid]
[1]
  Hydrolysis rate in ALP (drug formation rate): 2.13 pmol/min

## CC(=O)O[C@H]1C(=O)[C@@]2(C)[C@H]([C@H](OC(=O)c3ccccc3)[C@]3(O)C[C@H](OC(=O)[C@H](OC(=O)OCc4cc(P(=O)(O)O)ccc4OP(=O)(O)O)[C@@H](NC(=O)c4ccccc4)c4ccccc4)C(C)=C1C3(C)C)[C@]1(OC(C)=O)CO[C@@H]1C[C@@H]2O [Compound 8vi, (3-((((((1S,2 R)-1-benzamido-3-(((2aR,4S,4aS,6 R,9S,11S,12S,12aR,12bS)-6,12b-diacetoxy-12-(benzoyloxy)-4,11-dihydroxy-4ª,8,13,13-tetramethyl−5-oxo-2ª,3,4,4ª,5,6,9,10,11,12,12ª,12b-dodecahydro-1H-7,11-methanocyclodeca[3,4]benzo[1,2-b]oxet-9-yl)oxy)-3-oxo-1-phenylpropan-2-yl)oxy)carbonyl)oxy)methyl)-4-(phosphonooxy)phenyl)phosphonic acid]
[1]
  Hydrolysis rate in ALP (drug formation rate): 1.44 pmol/min
BxPC-3 xenograft; 25 mg/kg PO QOD in saline, following the 21-day dosing period
  Tumor growth inhibition (TGI): –15%
BxPC-3 xenograft; 75 mg/kg PO QOD in saline, following the 25-day observation period
  Tumor growth inhibition (TGI): 84%
BxPC-3 xenograft; 25 and 75 mg/kg PO QOD, 21 days
  Toxicity during dosing: no appreciable toxicity

## CNC(=O)c1ccc(N2C(=S)N(c3ccc(C#N)c(C(F)(F)F)c3)C(=O)C2(C)C)cc1F [Enzalutamide, enzalutamide]
[2]
  Solubility in water: < 0.1 µg/mL

## CC(=O)O[C@H]1C(=O)[C@@]2(C)[C@H]([C@H](OC(=O)c3ccccc3)[C@]3(O)C[C@H](OC(=O)[C@H](O)[C@@H](NC(=O)c4ccccc4)c4ccccc4)C(C)=C1C3(C)C)[C@]1(OC(C)=O)CO[C@@H]1C[C@@H]2O [Paclitaxel, paclitaxel, reference compound]
[3]
  Oral bioavailability: < 6%
BxPC-3 xenograft; 12.5 mg/kg IV QWK in Cremophor EL, following the 21-day dosing period
  Tumor growth inhibition (TGI): 78%
BxPC-3 xenograft; 12.5 mg/kg IV QWK in Cremophor EL, following the 25-day observation period
  Tumor growth inhibition (TGI): 51%
